Activity calls are given as the source filed them. The calls are words filed in the database; no cut-off is given here.
Columns and labels:
Mus musculus [1] = assay: Anti-ulcerative colitis activity in DSS-induced BALB/c mouse ulcerative colitis model assessed as inhibited inflammation in colon at 50 mg/kg administrated for 14 days by H and E staining analysis; assay type: functional, organism-based; conditions: time 14.0 day
Procedure, shortened: (§1)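 Male SPF BALB/c mice (18–22 g), n = 8 per group. Colitis induced with freshly prepared 5% DSS (MW 36,000–50,000) in pure water as drinking water ad libitum for 7 days. Treatment at 50 mg/kg ran from day 1 for 14 days; control and model groups received pure water. Mice sacrificed after 14 days of treatment. Data as means ± S.E.M.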

Mus musculus [2] = assay: Anti-ulcerative colitis activity in DSS-induced BALB/c mouse ulcerative colitis model assessed as promoted regeneration of intestinal mucosa at 50 mg/kg administrated for 14 days by H and E staining analysis; assay type: functional, organism-based; conditions: time 14.0 day; procedure, shortened: as §1
Mus musculus [3] = assay: Anti-inflammatory activity against DSS-induced ulcerative colitis BALB/c mouse model assessed as reduction in colon macroscopic scores at 50 mg/kg administrated for 14 days; assay type: functional, organism-based; conditions: time 14.0 day; procedure, shortened: as §1
Mus musculus [4] = assay: Anti-inflammatory activity against DSS-induced ulcerative colitis BALB/c mouse model assessed as reduction in TNF-alpha protein expression in colon tissue at 50 mg/kg administrated for 14 days by Western blot analysis; assay type: functional, organism-based; conditions: time 14.0 day; procedure, shortened: as §1
Mus musculus [5] = assay: Anti-inflammatory activity against DSS-induced ulcerative colitis BALB/c mouse model assessed as reduction in TNF-alpha mRNA expression in colon tissue at 50 mg/kg administrated for 14 days by RT-qPCR analysis; assay type: functional, organism-based; conditions: time 14.0 day; procedure, shortened: as §1
Mus musculus [6] = assay: Anti-inflammatory activity against DSS-induced ulcerative colitis BALB/c mouse model assessed as reduction in IL-6 protein expression in colon tissue at 50 mg/kg administrated for 14 days by Western blot analysis; assay type: functional, organism-based; conditions: time 14.0 day; procedure, shortened: as §1
Mus musculus [7] = assay: Anti-inflammatory activity against DSS-induced ulcerative colitis BALB/c mouse model assessed as reduction in IL-6 mRNA expression in colon tissue at 50 mg/kg administrated for 14 days by RT-qPCR analysis; assay type: functional, organism-based; conditions: time 14.0 day; procedure, shortened: as §1
Mus musculus [8] = assay: Anti-inflammatory activity against DSS-induced ulcerative colitis BALB/c mouse model assessed as reduction in IL-1beta protein expression in colon tissue at 50 mg/kg administrated for 14 days by Western blot analysis; assay type: functional, organism-based; conditions: time 14.0 day; procedure, shortened: as §1
Mus musculus [9] = assay: Anti-inflammatory activity against DSS-induced ulcerative colitis BALB/c mouse model assessed as reduction in IL-1beta mRNA expression in colon tissue at 50 mg/kg administrated for 14 days by RT-qPCR analysis; assay type: functional, organism-based; conditions: time 14.0 day; procedure, shortened: as §1
Mus musculus [10] = assay: Anti-inflammatory activity against DSS-induced ulcerative colitis BALB/c mouse model assessed as reduction in mast cells infiltration in colon tissue at 50 mg/kg administrated for 14 days by aldehyde-fuchsin orange G staining based assay; assay type: functional, organism-based; conditions: time 14.0 day; procedure, shortened: as §1
Mus musculus [11] = assay: Anti-inflammatory activity against DSS-induced ulcerative colitis BALB/c mouse model assessed as reduction in MPO activity in colon tissue at 50 mg/kg administrated for 14 days by colorimetric method; assay type: functional, organism-based; conditions: time 14.0 day; procedure, shortened: as §1
Mus musculus [12] = assay: Anti-inflammatory activity against DSS-induced ulcerative colitis BALB/c mouse model assessed as increase in SOD levels in colon tissue at 50 mg/kg administrated for 14 days by xanthine oxidase based method; assay type: functional, organism-based; conditions: time 14.0 day; procedure, shortened: as §1
Mus musculus [13] = assay: Anti-ulcerative colitis activity in DSS-induced BALB/c mouse ulcerative colitis model assessed as reduction in colon damage at 50 mg/kg administrated for 14 days by H and E staining analysis; assay type: functional, organism-based; conditions: time 14.0 day; procedure, shortened: as §1
Mus musculus [14] = assay: Anti-ulcerative colitis activity in DSS-induced BALB/c mouse ulcerative colitis model assessed as decrease in histological scores at 50 mg/kg administrated for 14 days by H and E staining analysis; assay type: functional, organism-based; conditions: time 14.0 day; procedure, shortened: as §1
Mus musculus [15] = assay: Anti-ulcerative colitis activity in DSS-induced BALB/c mouse ulcerative colitis model assessed as decrease in spleen weight at 50 mg/kg administrated for 14 days; assay type: functional, organism-based; conditions: time 14.0 day; procedure, shortened: as §1
Mus musculus [16] = assay: Anti-ulcerative colitis activity in DSS-induced BALB/c mouse ulcerative colitis model assessed as increase in cecum weight at 50 mg/kg administrated for 14 days; assay type: functional, organism-based; conditions: time 14.0 day; procedure, shortened: as §1
Mus musculus [17] = assay: Anti-ulcerative colitis activity in DSS-induced BALB/c mouse ulcerative colitis model assessed as colon length/colon weight ratio at 50 mg/kg administrated for 14 days (reference value: 22.608 +/- 2.655 cm/g); assay type: functional; conditions: time 14 day; procedure, shortened: as §1
Mus musculus [18] = assay: Anti-ulcerative colitis activity in DSS-induced BALB/c mouse ulcerative colitis model assessed as colon weight at 50 mg/kg administrated for 14 days (reference value: 0.369 +/- 0.023 g); assay type: functional; conditions: time 14 day; procedure, shortened: as §1
Mus musculus [19] = assay: Anti-ulcerative colitis activity in DSS-induced BALB/c mouse ulcerative colitis model assessed as colon length at 50 mg/kg administrated for 14 days (reference value: 8.350 +/- 1.111 cm); assay type: functional; conditions: time 14 day; procedure, shortened: as §1
Mus musculus [20] = assay: Anti-ulcerative colitis activity in DSS-induced BALB/c mouse ulcerative colitis model of assessed as reduction in disease activity index at 50 mg/kg administrated for 14 days; assay type: functional, organism-based; conditions: time 14.0 day; procedure, shortened: as §1
[21] = system: Salmonella enterica subsp. enterica serovar Paratyphi B; assay: Antibacterial activity against Salmonella paratyphi B 0039 after 24 hrs by microdilution method; assay type: functional, organism-based; conditions: 39
Procedure, shortened: (§2)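 Test agents diluted in culture medium at ratios 1:2.5 to 1:640 (twofold series) and steam-sterilized; pure water as control. Inoculum from 4–5 colonies grown in nutrient broth 8 h at 37 °C, then diluted to 1.5×10^5 CFU/mL. Broth microdilution in 96-well plate, 0.1 ml strain suspension per well, 37 °C 24 h; MIC read visually.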

Salmonella typhi = assay: Antibacterial activity against Typhoid bacillus 50071-16 after 24 hrs by microdilution method; assay type: functional, organism-based; conditions: Salmonella enterica subsp. enterica serovar Typhi; procedure, shortened: as §2
Escherichia coli = assay: Antibacterial activity against Escherichia coli 44113-5 after 24 hrs by microdilution method; assay type: functional, organism-based
Procedure, shortened: (§3)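 Broth microdilution in Mueller Hinton medium, drug media diluted 1:2.5 to 1:640 and sterilized with circulating steam; pure water as control. Four to five colonies grown in nutrient broth 8 h at 37 °C and diluted to 1.5×10^5 CFU/mL. 0.1 ml per well, incubated 37 °C for 24 h; MIC read by observation.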

Pseudomonas aeruginosa = assay: Antibacterial activity against Pseudomonas aeruginosa 10211 incubated for 24 hrs; assay type: functional, organism-based; procedure, shortened: as §3
Streptococcus pneumoniae = assay: Antibacterial activity against Streptococcus pneumoniae 32215 after 24 hrs by microdilution method; assay type: functional, organism-based; procedure, shortened: as §3
Candida albicans = assay: Antifungal activity against Candida albicans 98001 after 24 hrs by microdilution method; assay type: functional, organism-based; procedure, shortened: as §3
Streptococcus pyogenes = assay: Antibacterial activity against streptococcus hemolyticus 32210 after 24 hrs by microdilution method; assay type: functional, organism-based; procedure, shortened: as §3
Staphylococcus aureus = assay: Antibacterial activity against Staphylococcus aureus 261112-5 after 24 hrs by microdilution method; assay type: functional, organism-based; procedure, shortened: as §3

Row | Compound | Activity (Mus musculus [4]) | Activity (Mus musculus [5]) | Activity (Mus musculus [6]) | Activity (Mus musculus [7]) | Activity (Mus musculus [8]) | Activity (Mus musculus [9]) | Activity (Mus musculus [13]) | Activity (Mus musculus [15]) | Activity (Mus musculus [16]) | Ratio (Mus musculus [17]) | Activity (Mus musculus [18]) [g] | Activity (Mus musculus [19]) [cm] | Activity (Mus musculus [20]) | Activity [21] | Activity (Salmonella typhi) | Activity (Escherichia coli) | Activity (Pseudomonas aeruginosa) | Activity (Streptococcus pneumoniae) | Activity (Candida albicans) | Activity (Streptococcus pyogenes) | other results
1 | COc1ccc2cc3[n+](cc2c1OCCCCOC(=O)[C@H]1O[C@@H](Oc2cc4oc(-c5ccccc5)cc(=O)c4c(O)c2O)[C@H](O)[C@@H](O)[C@@H]1O)CCc1cc2c(cc1-3)OCO2 | Active | Active | Active | Active | Active | Active | Active | Active | Active | 29.769 | 0.311 | 9.288 | Active | Active | Active | Active | Active | Active | Active | Active | Activity (Mus musculus [1]): Active; Activity (Mus musculus [2]): Active; Activity (Mus musculus [3]): Active; Activity (Mus musculus [10]): Active; Activity (Mus musculus [11]): Active; Activity (Mus musculus [12]): Active; Activity (Mus musculus [14]): Active; Activity (Staphylococcus aureus): Active
2 | COc1ccc2cc3[n+](cc2c1OC)CCc1cc2c(cc1-3)OCO2.[Cl-] [BERBERINE CHLORIDE] | Active | Active | Active | Active | Active | Active | Active | inactive | Active | 28.175 | 0.315 | 8.95 | Active | Active | Active | Active | Active | Active | Active | Active | Activity (Mus musculus [1]): Active; Activity (Mus musculus [2]): Active; Activity (Mus musculus [10]): Active; Activity (Mus musculus [11]): Active; Activity (Mus musculus [14]): Active; Activity (Staphylococcus aureus): Active
3 | O=C(O)[C@H]1O[C@@H](Oc2cc3oc(-c4ccccc4)cc(=O)c3c(O)c2O)[C@H](O)[C@@H](O)[C@@H]1O [BAICALIN] | inactive | inactive | inactive | inactive | inactive | inactive | inactive | inactive | inactive | 24.172 | 0.369 | 8.74 | inactive | inactive | inactive | inactive | inactive | inactive | inactive | inactive | Activity (Staphylococcus aureus): inactive

— ChEMBL document CHEMBL4665879, “Design, synthesis and evaluation of a baicalin and berberine hybrid compound as therapeutic agent for ulcerative colitis” (2020)
